TAAR1 ag = human TAAR1 agonists, primary screen, Fluo-8 calcium fluorescence, CHO RD-HGA16 cells. vehicle wells 0%, saturating PEA agonist 100%. 360,000 tested, 0.99% active. AID 624467, 2012. Trace amine-associated receptor 1 (Homo sapiens), Q96RJ0. activation, % at 3 µM;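 active = activation above the mean activation of all test compounds in the run plus 3 SD, cut at about 38% in these data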
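System: CHO RD-HGA16 cells carrying human TAAR1 plus Gα16; Incubation: 17-24 h seeding, 75 min 37 °C dye, 30 min RT; Measured by: Fluo-8 fluorescence, 5 s baseline then 140 s kinetic read; Control set: DMSO and PEA EC100; Replication: single well for each compound.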
M4 PAM = human M4 muscarinic receptor positive allosteric modulators, primary screen, CHO-K1 cells, Fluo-8 calcium fluorescence | Muscarinic acetylcholine receptor M4 (Homo sapiens), P08173 | CHO-K1 hM4/Gqi5, ACh EC20; 0% = ACh EC20, 100% = maximal ACh | activation, % at 3 µM | 360,000 tested, 0.4% active | AID 624126, 2012;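 active = activation above its plate's cutoff, the mean activation of sample wells plus 3 SD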
Target sequence (P08173 whole entry, looked up): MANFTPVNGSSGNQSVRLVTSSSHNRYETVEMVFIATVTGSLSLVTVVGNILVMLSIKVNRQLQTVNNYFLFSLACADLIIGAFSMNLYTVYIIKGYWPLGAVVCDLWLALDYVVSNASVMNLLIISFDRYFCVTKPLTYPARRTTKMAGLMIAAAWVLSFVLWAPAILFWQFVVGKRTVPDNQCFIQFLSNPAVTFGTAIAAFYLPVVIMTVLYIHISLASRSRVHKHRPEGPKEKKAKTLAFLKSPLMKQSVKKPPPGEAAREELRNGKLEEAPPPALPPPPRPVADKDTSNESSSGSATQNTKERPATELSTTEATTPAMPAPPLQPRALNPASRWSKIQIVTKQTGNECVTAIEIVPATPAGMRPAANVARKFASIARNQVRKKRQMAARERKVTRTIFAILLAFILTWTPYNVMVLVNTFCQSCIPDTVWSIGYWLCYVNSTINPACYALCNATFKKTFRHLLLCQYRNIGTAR
CHRM4 agonist = human M4 muscarinic receptor agonists, primary screen, CHO-K1 cells, Fluo-8 calcium fluorescence; Muscarinic acetylcholine receptor M4 (Homo sapiens), P08173; CHO-K1 hM4/Gqi5; vehicle 0%, full acetylcholine response 100%; activation, % at 3 µM; 360,000 tested, 0.14% active; AID 624127, 2012;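 active = activation above the run mean over all test wells plus 3 SD, cut at about 32% in these data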;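 note: peak over basal fluorescence ratio per well then scaled between controls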
M4 antag = human M4 muscarinic receptor antagonists, primary screen, CHO cells, Fluo-8 calcium fluorescence | Muscarinic acetylcholine receptor M4 (Homo sapiens), P08173 | CHO-hM4 cells, ACh EC80 | inhibition, % at 3 µM | 360,000 tested, 0.73% active | AID 624125, 2012;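 active = inhibition above its plate's cutoff, the mean inhibition of sample wells plus 3 SD, cut at about 27% in these data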
TAAR1 antagonist = human TAAR1 antagonists, primary screen, Fluo-8 calcium fluorescence, CHO RD-HGA16 cells | antagonist | Trace amine-associated receptor 1 (Homo sapiens), Q96RJ0 | inhibition, % at 3 µM | 360,000 tested, 1.5% active | AID 624466, 2012;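 active = inhibition above a per-plate cutoff, the mean inhibition of test compounds on that plate plus 3 SD, cut at about 49% in these data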
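Test system: CHO RD-HGA16 cells bearing hTAAR1 | Reagent: β-PEA, EC80 | Compound dosing: 3 µM, single point | Schedule: Dye loading 75 min at 37 °C, then 30 min room temperature | Signal: Calcium fluorescence with Fluo-8 | Evaluation: Percent inhibition of PEA-evoked calcium signal, max/basal emission ratio | Control set: DMSO-only wells and EC80 β-PEA-stimulated wells | Repeats: Singlicate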
Of the large screens only hits and unclear results are named; the others gave an inactive call. In the library only some 3% were active in any assay of this set; here they are far more common.

CC(C)(C)c1ccc(CC(=O)N2CCC2(C)C(=O)NCc2cccs2)cc1 (configuration not stated)	none
CCN(CC)Cc1c(O)ccc2c(-c3ccccc3)cc(=O)oc12	none
Nc1[nH]c(C(=O)c2ccccc2)c(-c2cccnc2)c1C(=O)NCCc1ccc(Cl)cc1Cl	none
CCOc1ccc(/C=C/C2=Cc3c(sc(NC(=O)CSc4n[nH]c(N)n4)c3C#N)C(C)(C)C2)cc1	M4 antag 47
CCN(CC)CC#CCC(C)(c1ccccc1)c1ccccc1	M4 antag 63.3
COc1ccc(N(C)S(=O)(=O)c2cccc(C(=O)OCC(=O)N(C)c3ccccc3)c2)cc1	TAAR1 antagonist 56
CC(=O)c1ccc(OCC(O)COc2ccc(C(C)=O)cc2)cc1	none
S=C(NCCCc1cnc[nH]1)NCCCN(Cc1ccc(Cl)cc1)c1ccc(Br)cn1	TAAR1 ag 38
CCCCCCCCN1C(=O)[C@@H](CC(=O)NCC23CC4CC(CC(C4)C2)C3)C[C@@]2(C(=O)OC)C1=C[C@H](C(C)(C)C)O[C@@H]2C	none (no result: M4 PAM, CHRM4 agonist, M4 antag)
N=C1C(c2ccccc2)=C(O)CN1CCO	M4 PAM 17.4
O=C(CSc1ncccn1)NC1CCCC1	none
COc1cccc(NC(=O)C2(C)CCCN(C(C)C)C2)c1 (configuration not stated)	none
Cc1c(O)ccc(/C=N/Nc2nc(-c3cccnc3)nc3ccccc23)c1O	TAAR1 antagonist 74.5
Cc1cc2c(nc1C)CCCN2Cc1ccccn1	none (no result: M4 PAM, CHRM4 agonist, M4 antag)
COc1ccccc1S(=O)(=O)N(C)C[C@@H]1OCc2cnnn2CCCC(=O)N([C@@H](C)CO)C[C@@H]1C	none
CCOc1ccc(Cl)cc1-c1cc(C(=O)Nc2ccc(Br)cc2)[nH]n1	none
Cc1cc(/C=C2\SC(=O)NC2=O)c(C)n1-c1ccc(N(C)C)cc1	none
COc1ccccc1NC(=O)N(C)C[C@@H]1OCc2cnnn2CCCC(=O)N([C@@H](C)CO)C[C@@H]1C	none
O=C(Nc1nnc(C2CC2)s1)c1ccc(Cl)c(S(=O)(=O)N2CCc3ccccc3C2)c1	TAAR1 antagonist 57.1
Cc1ccc(S(=O)(=O)N2CC3(O)CN(C(=O)OC(C)C)N(C(=O)OC(C)C)CC3(OC(=O)NCc3ccccc3F)C2)cc1 (configuration not stated)	TAAR1 antagonist 59.7
COC(=O)N(C)C[C@H]1OCc2cn(nn2)CCCC(=O)N([C@H](C)CO)C[C@@H]1C	none (no result: M4 PAM, CHRM4 agonist, M4 antag)
CCN(C(=O)COC(=O)c1ccccc1Oc1ccccc1)c1c(N)n(Cc2ccccc2)c(=O)[nH]c1=O	M4 PAM 24.8
Cc1oc2c(CN3CCCCC3)c(O)ccc2c(=O)c1-c1ccc(Br)cc1	M4 antag 30
Nc1[nH]c(C(=O)c2ccccc2)c(-c2ccc(Cl)cc2)c1C(=O)c1c[nH]c2ccc(F)cc12	none (no result: M4 PAM, CHRM4 agonist, M4 antag)
CN(C)CCCCOc1ccc(F)cc1	none
O=C(CCN1C(=O)/C(=C\c2ccccc2)SC1=S)NNC(=O)c1cccnc1	TAAR1 antagonist 53.8
C[C@@H]1COc2cccc(NC3CC3)c2S(=O)(=O)N1	none (no result: M4 PAM, CHRM4 agonist, M4 antag)
O=C(Nc1ccc(N2CCOCC2)c(Cl)c1)c1ccc2c(c1)OCCO2	none
CCCN(CC(=O)Nc1ccccc1C)C(=O)C1CCN(C(=O)Nc2ccccc2)CC1	M4 PAM 20.6
N=C1/C(=C/c2ccc(-c3cccc(C(=O)O)c3)o2)C(=O)N=C2SC=C(c3ccccc3)N12	TAAR1 antagonist 71
COC(=O)[C@H](N[C@H](/C=C/c1ccccc1)[C@@H](O)Cc1ccccc1)c1ccccc1	none (no result: M4 PAM, CHRM4 agonist, M4 antag)
COc1ccc(-c2cc(C(=O)Nc3cc(OC)cc(C(=O)Nc4cccc(C(F)(F)F)c4)c3)[nH]n2)cc1	TAAR1 antagonist 55
N#CC1(CCCN2CCCCC2)c2ccccc2CCc2ccccc21	M4 antag 26
Cc1ccc(NC(=O)CSC2=NN3CCCC(=O)N=C3S2)cc1Cl	TAAR1 ag 42
COCCn1c(=O)[nH]c2cc(C(=O)NC(C)C)ccc2c1=O	M4 PAM 20.1
Cc1ccc(NC2CCCN(C(=O)C3CCCC3)C2)cc1C (configuration not stated)	none
Cc1ccc(N(CCC(=O)O)S(=O)(=O)c2ccc(C)cc2)cc1	none
CN(C)c1ccc(C(C(=O)NCc2ccccc2)N(Cc2cccnc2)C(=O)c2snc(C(N)=O)c2N)cc1 (configuration not stated)	TAAR1 antagonist 56
